# According to ChEMBL document CHEMBL4330063, “New naphthopyran analogues of LY290181 as potential tumor vascular-disrupting agents” (Eur J Med Chem, 2019):
# Calls of active or inactive are those of the source. The calls are words filed in the database; no cut-off is given here.
# Experiments:
# 518A2 [1] = experiment: Antiproliferative activity against human 518A2 cells after 72 hrs by MTT assay; format: functional, cell-based; conditions: for IC50: 518A2, 72 h
# Outline: (§1)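 MTT read-out after 72 h of continuous exposure. Viability is expressed as percentage of viable cells relative to untreated controls. IC50 comes from dose-response curves. Values are means±SD of four independent experiments (two for some entries). DMSO was below 1%, with vehicle controls at equal DMSO. Precipitation was excluded spectrometrically and microscopically.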
# HT-29 [2] = experiment: Antiproliferative activity against human HT-29 cells after 72 hrs by MTT assay; format: functional, cell-based; conditions: HT-29, 72 h; outline: as §1
# A2780 = experiment: Antiproliferative activity against human A2780 cells after 72 hrs by SRB assay; format: functional, cell-based; conditions: A2780, 72 h
# Outline: (§2)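 Ovarian A2780 and cisplatin-resistant A2780cis cells were exposed for 72 h and stained with SRB. IC50 comes from dose-response curves, as means±SD of three independent experiments. Final DMSO was below 1%, with matched vehicle controls.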
# [3] = Antiproliferative activity against human A2780cis cells after 72 hrs by SRB assay; format: functional, cell-based; outline: as §2
# DLD-1 = experiment: Antiproliferative activity against human DLD1 cells after 72 hrs by MTT assay; format: functional, cell-based; conditions: DLD-1, 72 h; outline: as §1
# EA.hy 926 [4] = experiment: Antiproliferative activity against human EAhy926 cells after 72 hrs by MTT assay; format: functional, cell-based; conditions: EA.hy 926, 72 h; outline: as §1
# PANC-1 = experiment: Antiproliferative activity against human PANC1 cells after 72 hrs by MTT assay; format: functional, cell-based; conditions: PANC-1, 72 h; outline: as §1
# HCT-116 = experiment: Antiproliferative activity against human HCT116 cells after 72 hrs by MTT assay; format: functional, cell-based; conditions: HCT-116, 72 h; outline: as §1
# [5] = Antiproliferative activity against human KB-V1/Vbl cells after 72 hrs by MTT assay; format: functional, cell-based; outline: as §1
# [6] = Antiproliferative activity against human MCF7/Topo cells after 72 hrs by MTT assay; format: functional, cell-based; outline: as §1
# EA.hy 926 [7] = experiment: Antiangiogenic activity against human EAhy926 cells assessed as inhibition of tube formation on matrigel at 100 nM after 24 hrs by light microscopic analysis; format: functional, cell-based
# Outline: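 Ea.Hy926 endothelial hybrid cells were seeded on matrigel with compound and examined for tubular/cord-like network formation versus untreated controls. Viability under the same conditions was checked in parallel by MTT to exclude cytotoxic effects.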
# EA.hy 926 [8] = experiment: Cytotoxicity against human EAhy926 cells at 100 nM after 24 hrs by MTT assay relative to control; format: cell-based; conditions: ea.hy 926, 24 h, 0.1 µM
# HT-29 [9] = experiment: Cell cycle arrest in human HT-29 cells assessed as accumulation of cells at sub G1 phase at 100 nM after 24 hrs by propidium iodide staining-based flow cytometric analysis (reference value: 1.2 +/- 0.3%); format: functional
# HT-29 [10] = experiment: Cell cycle arrest in human HT-29 cells assessed as accumulation of cells at sub G1 phase at 250 nM after 24 hrs by propidium iodide staining-based flow cytometric analysis (reference value: 1.2 +/- 0.3%); format: functional
# HT-29 [11] = experiment: Cell cycle arrest in human HT-29 cells assessed as accumulation of cells at sub G1 phase at 350 nM after 24 hrs by propidium iodide staining-based flow cytometric analysis (reference value: 1.2 +/- 0.3%); format: functional
# HT-29 [12] = experiment: Cell cycle arrest in human HT-29 cells assessed as accumulation of cells at G1 phase at 100 nM after 24 hrs by propidium iodide staining-based flow cytometric analysis (reference value: 75.1 +/- 1.1%); format: functional
# HT-29 [13] = experiment: Cell cycle arrest in human HT-29 cells assessed as accumulation of cells at G1 phase at 250 nM after 24 hrs by propidium iodide staining-based flow cytometric analysis (reference value: 75.1 +/- 1.1%); format: functional
# HT-29 [14] = experiment: Cell cycle arrest in human HT-29 cells assessed as accumulation of cells at G1 phase at 350 nM after 24 hrs by propidium iodide staining-based flow cytometric analysis (reference value: 75.1 +/- 1.1%); format: functional
# HT-29 [15] = experiment: Cell cycle arrest in human HT-29 cells assessed as accumulation of cells at S phase at 100 nM after 24 hrs by propidium iodide staining-based flow cytometric analysis (reference value: 12.3 +/- 0.4%); format: functional
# HT-29 [16] = experiment: Cell cycle arrest in human HT-29 cells assessed as accumulation of cells at S phase at 250 nM after 24 hrs by propidium iodide staining-based flow cytometric analysis (reference value: 12.3 +/- 0.4%); format: functional
# HT-29 [17] = experiment: Cell cycle arrest in human HT-29 cells assessed as accumulation of cells at S phase at 350 nM after 24 hrs by propidium iodide staining-based flow cytometric analysis (reference value: 12.3 +/- 0.4%); format: functional
# HT-29 [18] = experiment: Cell cycle arrest in human HT-29 cells assessed as accumulation of cells at G2/M phase at 100 nM after 24 hrs by propidium iodide staining-based flow cytometric analysis (reference value: 11.4 +/- 1.4%); format: functional
# HT-29 [19] = experiment: Cell cycle arrest in human HT-29 cells assessed as accumulation of cells at G2/M phase at 250 nM after 24 hrs by propidium iodide staining-based flow cytometric analysis (reference value: 11.4 +/- 1.4%); format: functional
# HT-29 [20] = experiment: Cell cycle arrest in human HT-29 cells assessed as accumulation of cells at G2/M phase at 350 nM after 24 hrs by propidium iodide staining-based flow cytometric analysis (reference value: 11.4 +/- 1.4%); format: functional
# 518A2 [21] = experiment: Induction of apoptosis in human 518A2 cells at 100 nM after 24 hrs by TUNEL assay relative to control; format: functional
# Tubulin (Homo sapiens) = Tubulin (Homo sapiens) (UniProt P68371+Q9H4B7+P0DPH7+P68366+Q13509+Q71U36+P04350+Q3ZCM7+P07437+P68363+Q9BQE3+Q6PEY2+Q13885+Q9BVA1+Q9BUF5); experiment: Induction of microtubule disruption in human 518A2 cells at 100 nM after 3 hrs by DAPI staining-based fluorescence microscopic analysis; format: cell-based
# Outline: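 Microtubule organization in 518A2 melanoma cells was checked by tubulin immunofluorescence staining after 3 h exposure to 100 nM, with DAPI as the nuclear counterstain. Images come from two independent experiments.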
# Tubulin = Tubulin (Sus scrofa, UniProt P02554+P02550); experiment: Inhibition of porcine brain tubulin polymerization after 2 hrs
# 518A2 [22] = experiment: Effect on F-actin in human 518A2 cells assessed as thick stress fibers formation at 100 nM after 3 hrs by DAPI staining-based fluorescence microscopic analysis; format: cell-based
# Outline: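 518A2 melanoma cells were treated with 100 nM for 3 h. Filamentous actin was fluorescence-labelled, nuclei were counterstained with DAPI, and the cells were imaged by fluorescence microscopy. Images come from two independent experiments.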
# 518A2 [23] = experiment: Antimigratory activity against human 518A2 cells at 50 nM after 48 hrs by wound healing assay; format: functional, cell-based
# 518A2 [24] = experiment: Induction of apoptosis in human 518A2 cells assessed as caspase-9 activity at 5 uM after 3.5 hrs by Caspase-Glo luminescence assay (reference value: 100 +/- 1.2%); format: functional
# 518A2 [25] = experiment: Induction of apoptosis in human 518A2 cells assessed as accumulation at subG1 phase; format: functional, cell-based
# 518A2 [26] = experiment: Induction of cell cycle arrest in human 518A2 cells; format: functional, cell-based
# HT-29 [27] = experiment: Cell cycle arrest in human HT-29 cells assessed as accumulation of cells at G2/M phase after 24 hrs by propidium iodide staining-based flow cytometric analysis; format: functional
Structure (SMILES),Activity (518A2 [1]),IC50 (518A2 [1]) [nM],IC50 (HT-29 [2]) [nM],IC50 (A2780) [nM],IC50 [3] [nM],IC50 (DLD-1) [nM],IC50 (EA.hy 926 [4]) [nM],IC50 (PANC-1) [nM],IC50 (HCT-116) [nM],IC50 [5] [nM],IC50 [6] [nM],Activity (EA.hy 926 [7]),Activity (EA.hy 926 [8]) [%],Activity (HT-29 [9]) [%],Activity (HT-29 [10]) [%],Activity (HT-29 [11]) [%],Activity (HT-29 [12]) [%],Activity (HT-29 [13]) [%],Activity (HT-29 [14]) [%],Activity (HT-29 [15]) [%],also measured
N#CC1=C(N)Oc2c(ccc3ccccc23)C1c1cccc([N+](=O)[O-])c1 (stereo not drawn),Dose-dependent effect,35.9,46.9,18.7,26,33.7,35.6,12.5,44.3,22.6,11.8,Active,> 68,6.1,13,12.2,49.3,51.7,39.8,26.2,Activity (HT-29 [16]): 22.4%; Activity (HT-29 [17]): 24.1%; Activity (HT-29 [18]): 18.4%; Activity (HT-29 [19]): 12.9%; Activity (HT-29 [20]): 23.9%; Activity (518A2 [21]): 61.4%; Activity (Tubulin (Homo sapiens)): Active; I50 (Tubulin): 7.1 µM; Activity (518A2 [22]): Active; Activity (518A2 [23]): Active; Activity (518A2 [24]): 114.7%; Activity (518A2 [25]): Active; Activity (518A2 [26]): inactive; Activity (HT-29 [27]): Dose-dependent effect
N#CC1=C(N)Oc2c(ccc3ccccc23)C1c1cc(F)cc(F)c1 (stereo not drawn),Dose-dependent effect,26.4,176,17,20.3,32.3,31.5,19.5,47,25.8,20.1,Active,> 68,7.1,11.3,13.4,40.3,35.9,30.8,20.7,Activity (HT-29 [16]): 19.2%; Activity (HT-29 [17]): 12.3%; Activity (HT-29 [18]): 31.8%; Activity (HT-29 [19]): 33.6%; Activity (HT-29 [20]): 43.5%; Activity (518A2 [21]): 67.5%; Activity (Tubulin (Homo sapiens)): Active; I50 (Tubulin): 9.6 µM; Activity (518A2 [22]): Active; Activity (518A2 [23]): Active; Activity (518A2 [24]): 133%; Activity (518A2 [25]): Active; Activity (518A2 [26]): inactive; Activity (HT-29 [27]): Dose-dependent effect
